# Measured values as given in ChEMBL document CHEMBL5321214, “Targeting the multifaceted neurotoxicity of Alzheimer's disease by tailored functionalisation of the curcumin scaffold” (Eur J Med Chem, 2023).
# Calls of active or inactive are those of the source. The rule behind the calls is not given here.
# How the values were obtained:
# Microglia [1] = assay: Antiinflammatory activity against Sprague-Dawley rat microglial cells assessed as downregulation of TNF-alpha mRNA expression at 2.5 uM pretreated with compound for 1 hr followed by LPS stimulation for 6 hrs by real-time PCR analysis; format: functional, cell-based; settings: time 7.0 hrs
# Summary of the method: (§1)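 Primary cortical microglia (postnatal day 1 rat pups, shaken off mixed glial cultures, ~97% Iba1-positive). Compound (DMSO ≤0.1%) for 1 h, then 100 ng/mL ultra-pure E. coli LPS for 6 h. QIAzol RNA extraction, SuperScript IV reverse transcription, real-time PCR. Mean ± SEM, n = 3 in triplicate; one-way ANOVA, Holm-Sidak test.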
# Microglia [2] = assay: Antiinflammatory activity against Sprague-Dawley rat microglial cells assessed as downregulation of IL-1 beta mRNA expression at 2.5 uM pretreated with compound for 1 hr followed by LPS stimulation for 6 hrs by real-time PCR analysis; format: functional, cell-based; settings: time 7.0 hrs; summary of the method: as §1
# SH-SY5Y = assay: Antioxidant activity in human SH-SY5Y cells assessed as increase in intracellular GSH level at 2.5 uM incubated for 24 hrs by […] fluorescence analysis; format: functional
# Summary of the method: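 SH-SY5Y (2×10^4 cells/well) grown 24 h, then exposed to 2.5 μM for 24 h at 37 °C. Fluorescent probe added 30 min at 37 °C; read at ex 355/em 460 nm. GSH (μM) from a GSH standard curve. Mean ± SEM of three experiments; one-way ANOVA with Dunnett's test.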
# [3] = target: Keap1/Nrf2 (Homo sapiens) (UniProt Q16236+Q14145); assay: Activation of Keap1/Nrf2 in human SH-SY5Y cells assessed as Nrf2 nuclear translocation by measuring increase in nuclear to cytosolic Nrf2 ratio at 2.5 uM incubated for 3 hrs by western blot analysis; format: cell-based; settings: filed as activator
# Keap1/Nrf2 (Homo sapiens), sequence (Q14145 whole entry, looked up): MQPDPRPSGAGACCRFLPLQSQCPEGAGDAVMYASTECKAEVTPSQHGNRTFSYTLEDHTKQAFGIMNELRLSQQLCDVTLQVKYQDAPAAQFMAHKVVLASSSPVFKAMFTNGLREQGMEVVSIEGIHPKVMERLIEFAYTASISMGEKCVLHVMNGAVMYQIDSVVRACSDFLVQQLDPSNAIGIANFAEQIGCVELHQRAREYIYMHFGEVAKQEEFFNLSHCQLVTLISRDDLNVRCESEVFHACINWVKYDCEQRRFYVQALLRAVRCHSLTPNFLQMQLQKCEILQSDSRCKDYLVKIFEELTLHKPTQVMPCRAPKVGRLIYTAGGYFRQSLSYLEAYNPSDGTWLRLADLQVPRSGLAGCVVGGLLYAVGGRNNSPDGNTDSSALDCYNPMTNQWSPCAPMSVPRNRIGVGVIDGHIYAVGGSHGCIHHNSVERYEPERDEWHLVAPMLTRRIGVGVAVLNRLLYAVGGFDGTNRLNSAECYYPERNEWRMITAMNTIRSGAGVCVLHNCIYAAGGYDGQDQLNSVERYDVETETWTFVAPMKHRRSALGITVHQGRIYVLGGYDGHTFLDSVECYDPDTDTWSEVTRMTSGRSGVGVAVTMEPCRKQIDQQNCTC
# Keap1/Nrf2 (Homo sapiens), sequence (Q16236 whole entry, looked up): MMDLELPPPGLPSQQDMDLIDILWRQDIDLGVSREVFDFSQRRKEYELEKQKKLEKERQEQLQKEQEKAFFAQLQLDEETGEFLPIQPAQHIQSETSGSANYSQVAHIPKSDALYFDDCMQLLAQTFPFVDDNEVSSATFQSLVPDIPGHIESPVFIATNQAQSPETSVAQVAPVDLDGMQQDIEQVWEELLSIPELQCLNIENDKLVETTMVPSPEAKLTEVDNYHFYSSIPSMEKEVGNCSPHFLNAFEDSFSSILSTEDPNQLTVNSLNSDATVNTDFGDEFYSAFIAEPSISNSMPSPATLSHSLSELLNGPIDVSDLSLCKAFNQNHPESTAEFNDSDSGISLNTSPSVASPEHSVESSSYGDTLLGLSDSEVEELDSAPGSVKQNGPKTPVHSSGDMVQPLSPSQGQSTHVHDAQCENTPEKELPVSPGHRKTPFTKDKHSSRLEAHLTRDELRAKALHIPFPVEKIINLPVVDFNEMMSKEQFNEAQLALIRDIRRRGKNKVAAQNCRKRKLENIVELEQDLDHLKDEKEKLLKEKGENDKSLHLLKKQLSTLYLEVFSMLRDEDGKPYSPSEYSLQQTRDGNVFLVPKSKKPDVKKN
# Summary of the method: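 SH-SY5Y seeded 2×10^6 cells/dish, grown 24 h, then exposed 3 h at 37 °C, 5% CO2. Nuclear and cytosolic fractions immunoblotted for Nrf2, membranes stripped and reprobed for β-actin and lamin B1 as loading references. Mean ± SEM of three independent experiments; one-way ANOVA with Dunnett's test.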
# [4] = target: Amyloid-beta precursor protein (Homo sapiens) (UniProt P05067); assay: Anti-oligomeric activity against Abeta42 (unknown origin) assessed as depletion of the formation of toxic HMW Abeta42 oligomers at 2.5 uM measured after 2 to 10 days from sample solubilization by capillary electrophoresis assay; settings: time 2-10 day
# Amyloid-beta precursor protein (Homo sapiens), sequence (P05067 whole entry): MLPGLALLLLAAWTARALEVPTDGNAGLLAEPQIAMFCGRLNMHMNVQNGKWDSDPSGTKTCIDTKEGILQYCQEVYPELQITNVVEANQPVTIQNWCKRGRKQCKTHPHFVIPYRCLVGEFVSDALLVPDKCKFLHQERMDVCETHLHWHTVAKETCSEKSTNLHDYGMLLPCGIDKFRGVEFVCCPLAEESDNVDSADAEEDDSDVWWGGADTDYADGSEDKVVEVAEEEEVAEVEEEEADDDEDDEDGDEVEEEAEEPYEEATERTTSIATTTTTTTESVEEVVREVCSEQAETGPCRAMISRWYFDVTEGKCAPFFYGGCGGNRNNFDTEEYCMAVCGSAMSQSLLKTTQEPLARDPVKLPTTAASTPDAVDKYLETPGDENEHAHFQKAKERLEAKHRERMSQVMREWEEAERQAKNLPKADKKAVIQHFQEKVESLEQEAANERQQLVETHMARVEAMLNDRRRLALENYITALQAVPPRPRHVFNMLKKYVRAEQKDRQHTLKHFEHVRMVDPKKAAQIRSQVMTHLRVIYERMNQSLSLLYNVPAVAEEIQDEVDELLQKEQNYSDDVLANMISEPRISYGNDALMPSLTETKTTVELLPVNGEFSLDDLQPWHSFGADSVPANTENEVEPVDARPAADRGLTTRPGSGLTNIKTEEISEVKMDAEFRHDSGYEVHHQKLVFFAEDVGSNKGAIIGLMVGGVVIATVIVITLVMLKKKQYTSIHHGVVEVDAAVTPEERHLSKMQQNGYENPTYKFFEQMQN
# Summary of the method: (§2)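 Aβ42 stock diluted to 221 μM in 20 mM sodium phosphate pH 7.4 containing compound (ethanol stocks 1.53 mM). Capillary electrophoresis: BGE 80 mM sodium phosphate pH 7.4, 30 mbar × 3 s hydrodynamic injection, +12 kV, 25 °C, 200 nm detection. Oligomers assigned by effective mobility; HMW oligomer peak quantified semiquantitatively as normalised area %.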
# [5] = target: Amyloid-beta precursor protein (Homo sapiens) (UniProt P05067); assay: Anti-oligomeric activity against Abeta42 (unknown origin) assessed as depletion of the formation of toxic HMW Abeta42 oligomers at 1 uM measured at day 7 to 10 from sample solubilization by capillary electrophoresis assay; settings: time 7-10 day; summary of the method: as §2
# [6] = Toxicity against Drosophila W1118 assessed as proportion of eclosed-flies at 10 uM measured after 72 hrs
# Drosophila = assay: Antioxidant activity in Spastin Drosophila (Tubulin/Gal4 RNAi DSpast) neurodegenerative model assessed as decrease in intracelluar ROS level in A2 muscle at 10 uM flies raised in compound-enriched food by DHE staining based fluorescence analysis; format: functional, organism-based
# Summary of the method: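 Spastin-RNAi (Tubulin-Gal4 cross, 28 °C) third-instar larvae raised on compound-enriched food, dissected in HL3, stained 30 min with 30 μM DHE, fixed in 4% PFA, DAPI counterstained. Confocal imaging (DHE 580–630 nm); two 2500 μm² ROIs per muscle or two 1900 μm² ROIs per brain, 10–15 larvae per group; DHE/DAPI ratio.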
smiles,measurement,setting,value
CCCCn1cc(C/C(C(=O)/C=C/c2ccc(OC)cc2)=C(O)\C=C\c2ccc(OC)cc2)nn1,Activity,Microglia [1],Active
same,Activity,Microglia [2],Active
same,Activity,SH-SY5Y,40%
same,Activity,[3],Active
same,Activity,[4],Active
same,Activity,[5],Active
same,Activity,[6],93.831%
same,Activity,Drosophila,Active
